Drawing on PubChem BioAssay, this text covers viability, differential viability (reversal) and inhibition for 20 molecules.

Experiment [1] is described as follows: HUVEC growth inhibition – cell-based, human, primary screen (AID 575;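 active means viability at or below 30% in both replicate assays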;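 further: 100% = median of untreated cell wells with 0.1% DMSO on each plate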). As to conditions: HUVEC proliferation, CellTiter-Glo luminescence, 72 h; at 10 µM; stronger effect = lower value. Put shortly:
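system = HUVEC primary cells | amount = 1250 cells/well | buffer or medium = supplemented EBM, 2% fetal bovine serum | dosing = single-point 10 µM, DMSO 0.1% final | times = 72 h compound incubation | detection = CTG luminescence | read-out = % viability relative to median vehicle-well signal on each plate | control set = vehicle and MePR control wells | format = collagen-coated 384-well format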
In general terms: Cellular ATP, detected with luciferase, serves as a proxy for viable cell number.

Experiment [2] can be described thus: H69AR cell proliferation blockers – human, duplicate replicates, primary screen (AID 580;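 active means viability at or under a set limit in both replicates, limit being median viability minus 3 SD, cut at about 48% in these data, passing the limit was not always enough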;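 further: 100% = mean luminescence of untreated wells and 0% = no signal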). As to conditions: H69AR lung tumor cells viability, ATP luminescence, 72 h; at 10 µM; stronger effect = lower value.
The nature of experiment [3]: MRP1 drug-resistance reversers in H69AR cells – cell-based, doxorubicin co-treatment, pilot screen (AID 601;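 active means viability loss from added drug above about 55%, and viability with drug at most 40%, in both replicates, limit read from the data, passing the limit was not always enough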). As to conditions: CellTiter-Glo, 72 h, at 10 µM; for differential viability (reversal): stronger effect = higher value.
Experiment [4] can be described thus: yeast transport mutant growth inhibition pilot in 384-well plates, post-Golgi transport modulator project (AID 636). As to conditions: absorbance 615 nm, about 18 h, stronger effect = higher value.
The nature of experiment [5]: growth suppression of yeast trafficking mutant, preliminary HTS, modulators of trafficking downstream of Golgi apparatus project, 1536-format plate, OD 615 nm (AID 637; in the data active means inhibition above about 30%). As to conditions: yeast transport mutant growth, absorbance 615 nm, 18 h; stronger effect = higher value.
Where [6] appears, read: H69AR cells + 2 uM doxorubicin, measured here: viability with 2 uM doxorubicin, stronger effect = lower value.
Setting [7] is: H69AR cells, compound alone cytotoxicity.

The source made the active and inactive calls. Unless noted, no stated cut-off is given here; in the data, active means inhibition above about 31%; inactive means the rest.

For `COc1ccc(Cn2nnnc2C(c2ccncc2)N2CCOCC2)cc1` (stereo not given), the viability in experiment [1] is 90.4% (inactive); in experiment [2], 94.7% (inactive); in experiment [3] (setting [6]), 91.4%; in experiment [3] (setting [7]), 94.7%. Besides, in experiment [3] (H69AR cells + 2 uM doxorubicin), the differential viability (reversal) is 3.26% (inactive). The results for the inhibition in experiment [4] and in experiment [5] were 0.78% (inactive) and 0.95% (inactive), respectively.
As to `CC1=C(C(N)=O)C(c2ccc(Cl)cc2Cl)n2ncnc2N1` (stereo not given), the viability in experiment [1] was 91.8% (inactive); in experiment [2], 101% (inactive); in experiment [3] (setting [6]) it was 84.7%; in experiment [3] (setting [7]), 101%. For the same molecule, in experiment [3] (H69AR cells + 2 uM doxorubicin), the differential viability (reversal) was 16.7% (inactive). Moreover, the inhibition is 0% (inactive) in experiment [4] and 6.19% (inactive) in experiment [5].
On to `CC(=O)Nc1ccc(S(=O)(=O)N2CCSC2c2ccccc2)cc1` (stereo not given), for which the viability in experiment [1] is 99.6% (inactive); in experiment [2], 91.5% (inactive); in experiment [3] (setting [6]), 86.4%; in experiment [3] (setting [7]), 91.5%. Moreover, the differential viability (reversal) in experiment [3] (H69AR cells + 2 uM doxorubicin) was 5.05% (inactive). Also, the results for the inhibition in experiment [4] and in experiment [5] were -1.82% (inactive) and 0.32% (inactive), respectively.
Take `O=C(CNC(=O)c1cccs1)NCCN1CCN(c2ccccc2F)CC1`: the viability in experiment [1] is 101% (inactive); in experiment [2], 89.3% (inactive); in experiment [3] (setting [6]) it was 77.2%; in experiment [3] (setting [7]), 89.3%. Besides, the differential viability (reversal) in experiment [3] (H69AR cells + 2 uM doxorubicin) is 12.1% (inactive). Further, the inhibition was -3.95% (inactive) in experiment [4] and 2.54% (inactive) in experiment [5].
Take `CN(C)c1cccc(N=C2C=C(N3CCOCC3)CC(C)(C)C2)c1`: the viability in experiment [1] was 106% (inactive); in experiment [2], 91.8% (inactive); in experiment [3] (setting [6]), 93.7%; in experiment [3] (setting [7]), 91.8%. Also, in experiment [3] (H69AR cells + 2 uM doxorubicin), the differential viability (reversal) was -1.85% (inactive). In addition, the inhibition in experiment [4] is -1.04% (inactive); in experiment [5], -8.41% (inactive).
Consider `COc1cccc(OC)c1C(=O)Nc1ccccc1N1CCCC1`, for which the viability is 91.1% (inactive) in experiment [1], 91.6% (inactive) in experiment [2], 84.9% in experiment [3] (setting [6]) and 91.6% in experiment [3] (setting [7]). Moreover, in experiment [3] (H69AR cells + 2 uM doxorubicin), the differential viability (reversal) is 6.71% (inactive). The inhibition in experiment [4] was -1.71% (inactive); in experiment [5], -2.86% (inactive).
For `COC(=O)c1c(N)sc(C(=O)N2CCOCC2)c1C`, the viability is 95.2% (inactive) in experiment [1], 97.7% (inactive) in experiment [2], 91% in experiment [3] (setting [6]) and 97.7% in experiment [3] (setting [7]). The differential viability (reversal) in experiment [3] (H69AR cells + 2 uM doxorubicin) was 6.62% (inactive). The inhibition in experiment [4] was -0.4% (inactive); in experiment [5], -5.87% (inactive).
In the case of `COC(=O)c1ccc(C2CC(=O)Nc3cc(OC)c(OC)c(OC)c32)cc1` (stereo not given), the viability was 83.6% (inactive) in experiment [1], 89.4% (inactive) in experiment [2], 77.8% in experiment [3] (setting [6]) and 89.4% in experiment [3] (setting [7]). In addition, the differential viability (reversal) in experiment [3] (H69AR cells + 2 uM doxorubicin) is 11.6% (inactive). In addition, the figures for the inhibition in experiment [4] and in experiment [5] were -3.47% (inactive) and 0.63% (inactive), respectively.
With `CCCCNC(=O)c1cc(-c2ccc(F)cc2)on1`, the viability is 74.1% (inactive) in experiment [1], 81.2% (inactive) in experiment [2], 59.2% in experiment [3] (setting [6]) and 81.2% in experiment [3] (setting [7]). For the same molecule, in experiment [3] (H69AR cells + 2 uM doxorubicin), the differential viability (reversal) was 21.9% (inactive). Besides, the inhibition is -2.5% (inactive) in experiment [4] and -1.11% (inactive) in experiment [5].
Take `CCOc1cc(S(=O)(=O)NCc2ccc3c(c2)OCO3)ccc1F`: the viability in experiment [1] is 95.4% (inactive); in experiment [2], 97.9% (inactive); in experiment [3] (setting [6]) it was 93.5%; in experiment [3] (setting [7]), 97.9%. Also, in experiment [3] (H69AR cells + 2 uM doxorubicin), the differential viability (reversal) was 4.41% (inactive). Besides, the inhibition in experiment [4] is -4.8% (inactive); in experiment [5], 4.76% (inactive).
As for `Cc1ccc(CCSCC(=O)O)cn1`, the viability in experiment [1] was 109% (inactive); in experiment [2] it was 101% (inactive); in experiment [3] (setting [6]), 98.3%; in experiment [3] (setting [7]) it was 101%. Besides, the differential viability (reversal) in experiment [3] (H69AR cells + 2 uM doxorubicin) was 2.9% (inactive). Further, the inhibition is -2.4% (inactive) in experiment [4] and 0.16% (inactive) in experiment [5].
`Cn1c(=O)c(=O)n(C)c2cc(S(=O)(=O)N3CCN(c4cccc(C(F)(F)F)c4)CC3)ccc21`: the viability was 73% (inactive) in experiment [1], 93.3% (inactive) in experiment [2], 94.3% in experiment [3] (setting [6]) and 93.3% in experiment [3] (setting [7]). In addition, the differential viability (reversal) in experiment [3] (H69AR cells + 2 uM doxorubicin) was -1% (inactive). Moreover, the inhibition in experiment [4] is 0.4% (inactive); in experiment [5], 3.02% (inactive).
For the molecule `N#CC1=C(SCc2ccccc2)NC(=O)C(C#N)C12CCCC2` (stereo not given), the viability was 72.7% (inactive) in experiment [1], 83.1% (inactive) in experiment [2], 92.9% in experiment [3] (setting [6]) and 83.1% in experiment [3] (setting [7]). The differential viability (reversal) in experiment [3] (H69AR cells + 2 uM doxorubicin) is -9.75% (inactive). Also, the inhibition in experiment [4] is -5% (inactive); in experiment [5], 1.9% (inactive).
`COc1ccc(-c2nnc(-c3ccc(N)cc3)o2)cc1`: the viability was 95.9% (inactive) in experiment [1], 88.3% (inactive) in experiment [2], 91.1% in experiment [3] (setting [6]) and 88.3% in experiment [3] (setting [7]). Also, the differential viability (reversal) in experiment [3] (H69AR cells + 2 uM doxorubicin) is -2.75% (inactive). In addition, the inhibition in experiment [4] was -4.13% (inactive); in experiment [5], 3.81% (inactive).
With `Nc1nc(SCc2nc3scc(-c4cccs4)c3c(=O)[nH]2)n[nH]1`, the viability in experiment [1] was 77.5% (inactive); in experiment [2] it was 93.4% (inactive); in experiment [3] (setting [6]) it was 97.3%; in experiment [3] (setting [7]), 93.4%. For the same molecule, the differential viability (reversal) in experiment [3] (H69AR cells + 2 uM doxorubicin) was -3.9% (inactive). In addition, the inhibition is -2.67% (inactive) in experiment [4] and 0.32% (inactive) in experiment [5].
As for `COc1ccc(Cc2nc3ccc(S(N)(=O)=O)cc3[nH]2)cc1OC`, the viability in experiment [1] was 106% (inactive); in experiment [2], 99.9% (inactive); in experiment [3] (setting [6]), 85.4%; in experiment [3] (setting [7]), 99.9%. In experiment [3] (H69AR cells + 2 uM doxorubicin), the differential viability (reversal) is 14.6% (inactive). The results for the inhibition in experiment [4] and in experiment [5] were -2.86% (inactive) and 0.63% (inactive), respectively.
`CC(CN1CCOCC1)(NS(=O)(=O)c1ccccc1)c1ccccc1` (stereo not given): the viability in experiment [1] was 106% (inactive); in experiment [2], 95.9% (inactive); in experiment [3] (setting [6]), 86.2%; in experiment [3] (setting [7]) it was 95.9%. Also, the differential viability (reversal) in experiment [3] (H69AR cells + 2 uM doxorubicin) is 9.75% (inactive). Besides, the inhibition in experiment [4] was -1.56% (inactive); in experiment [5], 0.95% (inactive).
For `Cc1ccc(Cn2ccc(NC(=O)c3noc4c3CCCC4)n2)cc1`, the viability in experiment [1] is 101% (inactive); in experiment [2] it was 112% (inactive); in experiment [3] (setting [6]), 88.6%; in experiment [3] (setting [7]) it was 112%. In experiment [3] (H69AR cells + 2 uM doxorubicin), the differential viability (reversal) is 23.6% (inactive). Also, the figures for the inhibition in experiment [4] and in experiment [5] were -3.25% (inactive) and 2.86% (inactive), respectively.
Take `O=C(Nc1ccccc1C(=O)N1CCOCC1)C1CCC(=O)N1C1CCCC1` (stereo not given): the viability was 108% (inactive) in experiment [1], 95% (inactive) in experiment [2], 95.7% in experiment [3] (setting [6]) and 95% in experiment [3] (setting [7]). For the same molecule, in experiment [3] (H69AR cells + 2 uM doxorubicin), the differential viability (reversal) is -0.755% (inactive). The inhibition is -8.8% (inactive) in experiment [4] and -3.97% (inactive) in experiment [5].
`CSC1CCCCC1(O)CSc1nc2c(cc1C#N)CCCC2` (stereo not given): the viability is 75.4% (inactive) in experiment [1], 92.6% (inactive) in experiment [2], 95.2% in experiment [3] (setting [6]) and 92.6% in experiment [3] (setting [7]). Besides, the differential viability (reversal) in experiment [3] (H69AR cells + 2 uM doxorubicin) is -2.66% (inactive). The inhibition in experiment [4] is -0.66% (inactive); in experiment [5] it was -1.9% (inactive).

In general, viability refers to a read-out of living cells in per cent, often relative to untreated cells. By inhibition is commonly meant the change of the read-out against control, counted positive when it falls.
